Laboratory results from ChEMBL document CHEMBL3525946, “Species comparison of in vivo P-glycoprotein-mediated brain efflux using mdr1a-deficient rats and mice” (Drug Metab Dispos, 2012).

Columns and labels:
[1] = Total brain to plasma partition coefficient of the compound in wild type Sprague-Dawley rat expressing Abcb1a at 5 mg/kg/day administered through continuous minipump treatment for 3 days; details: brain and plasma, other: continuous minipump
[2] = Total plasma concentration in mdr1a-deficient rat at 5 mg/kg/day administered through continuous minipump treatment for 3 days by UPLC-MS analysis; format: ADME, organism-based; details: other: continuous minipump
How it was run: (§1)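 Drug was infused subcutaneously by osmotic minipump for 3 days to steady state, at 1 µl/h in mice and 10 µl/h in rats, with doses derived from body weight and delivery rate. Animals were decapitated. Plasma came from EDTA trunk blood spun at 5000 g for 10 min at 4 °C. Whole brain was homogenised 1:4 in 70% acetonitrile and the supernatant kept. Samples were protein-precipitated with internal standard and analysed by UPLC. n=3-5, mean ± SEM.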

[3] = Unbound brain to plasma partition coefficient of the compound in wild type Crl:CF1 mouse expressing Abcb1a mutant at 4 mg/kg/day administered through continuous minipump treatment for 3 days; format: ADME, organism-based; details: other: continuous minipump, read-out: K(p,uu,brain)
How it was run: (§2)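 Kp,uu = Cbrain,total × fu,brain / Cplasma,total × fu,plasma, using steady-state totals from 3-day subcutaneous minipump infusion. Free fractions came from equilibrium dialysis (12-14 kDa membrane) of naive Sprague-Dawley rat or NMRI mouse plasma or brain homogenate spiked to 1 µM final, against pH 7.4 phosphate buffer for 5 h at 37 °C, read by LC-MS and corrected for brain dilution. fu is the mean of two determinations.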

[4] = Percentage unbound in Crl:NMRI(Han) mouse plasma at 1 uM after 5 hrs by equilibrium dialysis method; format: ADME, cell-free
How it was run: (§3)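 Equilibrium dialysis (12-14 kDa membrane) of plasma or brain homogenate from naïve male Sprague-Dawley rats or Crl:NMRI(Han) mice. Donor side spiked to 1 µM final; receiver phosphate buffer pH 7.4; 37°C for 5 h. Buffer phase quantified by LC-MS. Brain fu corrected for homogenate dilution to intact tissue. Mean of two independent determinations.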

[5] = Total brain to plasma partition coefficient of the compound in mdr1a-deficient Sprague-Dawley rat at 5 mg/kg/day administered through continuous minipump treatment for 3 days; details: brain and plasma, other: continuous minipump
[6] = Total plasma concentration in mdr1a-deficient mouse at 4 mg/kg/day administered through continuous minipump treatment for 3 days by UPLC-MS analysis; format: ADME, organism-based; details: other: continuous minipump; how it was run: as §1
[7] = Total drug level in wild type Crl:CF1 mouse brain expressing Abcb1a mutant at 4 mg/kg/day administered through continuous minipump treatment for 3 days by UPLC-MS analysis; format: ADME, organism-based; details: other: continuous minipump, read-out: Drug uptake; how it was run: as §1
[8] = Total plasma concentration in wild type Crl:CF1 mouse expressing Abcb1a mutant at 4 mg/kg/day administered through continuous minipump treatment for 3 days by UPLC-MS analysis; format: ADME, organism-based; details: other: continuous minipump; how it was run: as §1
[9] = Total drug level in wild type Sprague-Dawley rat brain expressing Abcb1a at 5 mg/kg/day administered through continuous minipump treatment for 3 days by UPLC-MS analysis; format: ADME, organism-based; details: other: continuous minipump, read-out: Drug uptake; how it was run: as §1
[10] = Total brain to plasma partition coefficient of the compound in wild type Crl:CF1 mouse expressing Abcb1a mutant at 4 mg/kg/day administered through continuous minipump treatment for 3 days; details: brain and plasma, other: continuous minipump
[11] = Total plasma concentration in wild type Sprague-Dawley rat expressing Abcb1a at 5 mg/kg/day administered through continuous minipump treatment for 3 days by UPLC-MS analysis; format: ADME, organism-based; details: other: continuous minipump; how it was run: as §1
[12] = Total drug level in mdr1a-deficient rat brain at 5 mg/kg/day administered through continuous minipump treatment for 3 days by UPLC-MS analysis; format: ADME, organism-based; details: other: continuous minipump, read-out: Drug uptake; how it was run: as §1
[13] = Percentage unbound in Crl:NMRI(Han) mouse brain at 1 uM after 5 hrs by equilibrium dialysis method; format: ADME, tissue-based; how it was run: as §3
[14] = Unbound brain to plasma partition coefficient of the compound in wild type Sprague-Dawley rat expressing Abcb1a at 5 mg/kg/day administered through continuous minipump treatment for 3 days; format: ADME, organism-based; details: other: continuous minipump, read-out: K(p,uu,brain); how it was run: as §2
[15] = Total drug level in mdr1a-deficient mouse brain at 4 mg/kg/day administered through continuous minipump treatment for 3 days by UPLC-MS analysis; format: ADME, organism-based; details: other: continuous minipump, read-out: Drug uptake; how it was run: as §1
[16] = Percentage unbound in Sprague-Dawley rat brain at 1 uM after 5 hrs by equilibrium dialysis method; format: ADME, tissue-based; how it was run: as §3
[17] = Percentage unbound in Sprague-Dawley rat plasma at 1 uM after 5 hrs by equilibrium dialysis method; format: ADME, cell-free; how it was run: as §3
[18] = Total brain to plasma partition coefficient of the compound in mdr1a-deficient mouse at 4 mg/kg/day administered through continuous minipump treatment for 3 days; details: other: continuous minipump
[19] = Unbound brain to plasma partition coefficient of the compound in mdr1a-deficient rat at 5 mg/kg/day administered through continuous minipump treatment for 3 days; format: ADME, organism-based; details: other: continuous minipump, read-out: K(p,uu,brain); how it was run: as §2
[20] = Unbound brain to plasma partition coefficient of the compound in mdr1a-deficient mouse at 4 mg/kg/day administered through continuous minipump treatment for 3 days; format: ADME, organism-based; details: other: continuous minipump, read-out: K(p,uu,brain); how it was run: as §2
[21] = Unbound brain to plasma partition coefficient of the compound in wild type Sprague-Dawley rat expressing Abcb1a at 9 mg/kg/day administered through continuous minipump treatment for 3 days; format: ADME, organism-based; details: other: continuous minipump, read-out: K(p,uu,brain)
[22] = Unbound brain to plasma partition coefficient of the compound in wild type Crl:CF1 mouse expressing Abcb1a mutant at 12 mg/kg/day administered through continuous minipump treatment for 3 days; format: ADME, organism-based; details: other: continuous minipump, read-out: K(p,uu,brain); how it was run: as §2
[23] = Total brain to plasma partition coefficient of the compound in wild type Sprague-Dawley rat expressing Abcb1a at 9 mg/kg/day administered through continuous minipump treatment for 3 days; format: ADME, organism-based; details: brain and plasma, other: continuous minipump
[24] = Total plasma concentration in mdr1a-deficient mouse at 12 mg/kg/day administered through continuous minipump treatment for 3 days by UPLC-MS analysis; format: ADME, organism-based; details: other: continuous minipump; how it was run: as §1
[25] = Total plasma concentration in mdr1a-deficient rat at 9 mg/kg/day administered through continuous minipump treatment for 3 days by UPLC-MS analysis; format: ADME, organism-based; details: other: continuous minipump; how it was run: as §1
[26] = Total drug level in wild type Sprague-Dawley rat brain expressing Abcb1a at 9 mg/kg/day administered through continuous minipump treatment for 3 days by UPLC-MS analysis; format: ADME, organism-based; details: other: continuous minipump, read-out: Drug uptake; how it was run: as §1
[27] = Total brain to plasma partition coefficient of the compound in wild type Crl:CF1 mouse expressing Abcb1a mutant at 12 mg/kg/day administered through continuous minipump treatment for 3 days; format: ADME, organism-based; details: brain and plasma, other: continuous minipump
How it was run: (§4)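 Rats (SD-Abcb1a knockout or wild-type, 350-500 g) or mice (Crl:CF1-Abcb1a mutant or CF-1 background, 25-45 g) received drug by subcutaneous osmotic minipump (pump content as free base) for 3 days to steady state. After decapitation, trunk EDTA plasma and whole brain (homogenised 1:4 in 70% acetonitrile) were assayed by UPLC. Kp = total brain/total plasma concentration. n=3-5, mean ± SEM.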

[28] = Total drug level in mdr1a-deficient mouse brain at 12 mg/kg/day administered through continuous minipump treatment for 3 days by UPLC-MS analysis; format: ADME, organism-based; details: other: continuous minipump, read-out: Drug uptake; how it was run: as §1
[29] = Unbound brain to plasma partition coefficient of the compound in mdr1a-deficient mouse at 12 mg/kg/day administered through continuous minipump treatment for 3 days; format: ADME, organism-based; details: other: continuous minipump, read-out: K(p,uu,brain); how it was run: as §2
[30] = Unbound brain to plasma partition coefficient of the compound in mdr1a-deficient rat at 9 mg/kg/day administered through continuous minipump treatment for 3 days; format: ADME, organism-based; details: other: continuous minipump, read-out: K(p,uu,brain)
[31] = Total drug level in wild type Crl:CF1 mouse brain expressing Abcb1a mutant at 12 mg/kg/day administered through continuous minipump treatment for 3 days by UPLC-MS analysis; format: ADME, organism-based; details: other: continuous minipump, read-out: Drug uptake; how it was run: as §1
[32] = Total drug level in mdr1a-deficient rat brain at 9 mg/kg/day administered through continuous minipump treatment for 3 days by UPLC-MS analysis; format: ADME, organism-based; details: other: continuous minipump, read-out: Drug uptake; how it was run: as §1
[33] = Total plasma concentration in wild type Sprague-Dawley rat expressing Abcb1a at 9 mg/kg/day administered through continuous minipump treatment for 3 days by UPLC-MS analysis; format: ADME, organism-based; details: other: continuous minipump; how it was run: as §1
[34] = Total brain to plasma partition coefficient of the compound in mdr1a-deficient rat at 9 mg/kg/day administered through continuous minipump treatment for 3 days; format: ADME, organism-based; details: brain and plasma, other: continuous minipump
[35] = Total brain to plasma partition coefficient of the compound in mdr1a-deficient mouse at 12 mg/kg/day administered through continuous minipump treatment for 3 days; format: ADME, organism-based; details: other: continuous minipump; how it was run: as §4
[36] = Total plasma concentration in wild type Crl:CF1 mouse expressing Abcb1a mutant at 12 mg/kg/day administered through continuous minipump treatment for 3 days by UPLC-MS analysis; format: ADME, organism-based; details: other: continuous minipump; how it was run: as §1

For Cc1nc2n(c(=O)c1CCN1CCC(c3noc4cc(F)ccc34)CC1)CCCC2 [RISPERIDONE], the Kp at 72 h [1] was 0.22, the concentration at 72 h [2] was 168 ng/mL and the Kp uu at 72 h [3] was 0.11. It also gave a fraction unbound at 5 h, 1 µM [4] of 0.27, a Kp at 72 h [5] of 1.9 and a concentration at 72 h [6] of 40 ng/mL. The concentration at 72 h [7] was 21 ng/g, the concentration at 72 h [8] was 43 ng/mL and the concentration at 72 h [9] was 41 ng/g. It also gave a Kp at 72 h [10] of 0.52, a concentration at 72 h [11] of 194 ng/mL and a concentration at 72 h [12] of 295 ng/g. The fraction unbound at 5 h, 1 µM [13] was 0.058, the Kp uu at 72 h [14] was 0.17 and the concentration at 72 h [15] was 149 ng/g. It also gave a fraction unbound at 5 h, 1 µM [16] of 0.09, a fraction unbound at 5 h, 1 µM [17] of 0.11 and a Kp at 72 h [18] of 3.8. The Kp uu at 72 h [19] was 1.4 and the Kp uu at 72 h [20] was 0.81.
Molecule COc1ccc(C(CN(C)C)C2(O)CCCCC2)cc1.Cl (stereo not given) [VENLAFAXINE HYDROCHLORIDE] has a Kp uu at 72 h [21] of 0.45, a fraction unbound at 5 h, 1 µM [4] greater than 0.99 and a Kp uu at 72 h [22] of 0.86. The Kp at 72 h [23] was 3.3, the concentration at 72 h [24] was 105 ng/mL and the fraction unbound at 5 h, 1 µM [13] was 0.18. The concentration at 72 h [25] was 63 ng/mL, the concentration at 72 h [26] was 158 ng/g and the fraction unbound at 5 h, 1 µM [16] was 0.092. The Kp at 72 h [27] was 4.7, the concentration at 72 h [28] was 828 ng/g and the fraction unbound at 5 h, 1 µM [17] was 0.64. For the same molecule, the Kp uu at 72 h [29] was 1.4, the Kp uu at 72 h [30] was 0.89 and the concentration at 72 h [31] was 403 ng/g. For the same molecule, the concentration at 72 h [32] was 389 ng/g, the concentration at 72 h [33] was 50 ng/mL and the Kp at 72 h [34] was 6.3. It also gave a Kp at 72 h [35] of 8.3 and a concentration at 72 h [36] of 85 ng/mL.
